Where “and” joins values, the source holds several entries; their conditions need not be identical. Equal values may be shown once.
How the values were obtained:
[1] = target: DNA topoisomerase II (Homo sapiens) (UniProt P11388+Q02880); experiment: Inhibition of human DNA Topoisomerase II mediated DNA cleavage through the stabilization of transient DAN/topoisomerase II cleavage complex; type: protein assay
How it was run: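 Supercoiled pBS DNA (0.1 μg) preincubated 15 min at 30 °C with drug at 50 μM in 50 mM Tris-HCl pH 7.5, 1 mM ATP, 120 mM KCl, 10 mM MgCl2, 0.5 mM DTT, 0.1 mM EDTA, BSA. Two units human topo II added, 30 min at 30 °C. SDS/proteinase K digestion 30 min at 55 °C. 1% agarose gel with ethidium bromide; linear DNA percentage read, mean of three independent experiments.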

[2] = tested on: L1210; experiment: Percent of L1210 cells in the G2+M phase of the cell cycle at a compound concentration of 10 uM; type: functional, Mus musculus
How it was run: (§1)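 L1210 cells (2.5 × 10⁵ cells/mL) were incubated for 21 h with compound at the stated concentration. Flow cytometry was run on 10⁴ cells per sample, and the percentage of cells in G2+M was recorded.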

[3] = tested on: L1210; experiment: Inhibitory concentration required to reduce 50 percent L1210 cell growth; type: functional, cell-based; settings: Mus musculus
How it was run: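 L1210 cells were grown in RPMI 1640 with 10% fetal calf serum, 2 mM glutamine, antibiotics and 10 mM HEPES (pH 7.4). Cells were exposed to compound for 48 h. MTT was then added for 4 h at 37 °C, and formazan was dissolved in DMSO and read at 540 nm. IC50 is the concentration reducing OD by 50%, from linear regression on the linear part of the curve. Triplicate.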

[4] = tested on: A-431; experiment: […] antiproliferative activity against A431 cell line; type: functional; settings: Homo sapiens
[5] = tested on: A549; experiment: Antitumor activity against A549 non small cell carcinoma at dose range of 25-100 mg/kg on day 14, 21, 28; activity expressed as maximum tolerated dose; type: functional, Homo sapiens
How it was run: (§2)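 A549 human lung tumour cells were implanted orthotopically, 10⁶ cells through the chest wall into the left pleural space of anaesthetised BALB/C nude mice. Once tumours were established, drug was given iv on days 14, 21 and 28 after tumour cell injection. The endpoint was life span, expressed as T/C (%) = median survival time of treated/control × 100. MTD was the dose causing no toxic death and/or no weight loss >20%.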

[6] = tested on: A549; experiment: […] antiproliferative activity against A549 cell line; type: functional; settings: Homo sapiens
[7] = tested on: DU-145; experiment: […] antiproliferative activity against DU-145 cell line; type: functional; settings: Homo sapiens
[8] = tested on: HT-29; experiment: […] antiproliferative activity against HT-29 cell line; type: functional; settings: Homo sapiens
[9] = tested on: L1210; experiment: Percent of L1210 cells in the G2+M phase of the cell cycle at a compound concentration of 0.2 uM; type: functional, Mus musculus; how it was run: as §1
[10] = tested on: IGROV-1; experiment: […] antiproliferative activity against IGROV1 cell line; type: functional; settings: Homo sapiens
[11] = tested on: K562; experiment: […] antiproliferative activity against K-562 cell line; type: functional; settings: Homo sapiens
[12] = tested on: L1210; experiment: […] antiproliferative activity against L1210 cell line; type: functional; settings: Mus musculus
[13] = tested on: MDA-MB-231; experiment: […] antiproliferative activity against MDA-MB-231 cell line; type: functional; settings: Homo sapiens
[14] = tested on: P388; experiment: Evaluated for long-term survivors scored at day 60; 0/6; type: functional, Mus musculus
[15] = tested on: NCI-H69; experiment: […] antiproliferative activity against NCI-H69 cell line; type: functional; settings: Homo sapiens
[16] = tested on: P388; experiment: […] antiproliferative activity against P388 cell line; type: functional; settings: Mus musculus
[17] = tested on: P388; experiment: Antitumor activity against P388 leukemia at dose range of 6.25-100 mg/kg on day 1, activity expressed as maximum tolerated dose; type: functional, Mus musculus
[18] = tested on: P388; experiment: Median survival time of treated animals/median survival time of control animals; type: functional, Mus musculus
[19] = tested on: SK-N-MC; experiment: […] antiproliferative activity against SK-N-MC cell line; type: functional; settings: Homo sapiens
[20] = tested on: L1210; experiment: Percent of L1210 cells in the G2+M phase of the cell cycle at a compound concentration of 2.5 uM; type: functional, Mus musculus; how it was run: as §1
[21] = tested on: L1210; experiment: Percent of L1210 cells in the G2+M phase of the cell cycle at a compound concentration of 25 uM; type: functional, Mus musculus; how it was run: as §1
[22] = tested on: L1210; experiment: Percent of L1210 cells in the G2+M phase of the cell cycle at a compound concentration of 0.5 uM; type: functional, Mus musculus; how it was run: as §1
[23] = tested on: L1210; experiment: Percent of L1210 cells in the G2+M phase of the cell cycle at a compound concentration of 50 uM; type: functional, Mus musculus; how it was run: as §1
[24] = tested on: A549; experiment: Antitumor activity against A549 non small cell carcinoma at dose range of 70-100 mg/kg on day 14, 21, 28; activity expressed as maximum tolerated dose; type: functional, Homo sapiens; how it was run: as §2
[25] = species on record: Mus musculus; experiment: Compound was evaluated for long-term survivors scored at day 60; 6/42; type: functional
[26] = Median survival time of treated animals/median survival time of control animals; ranges from 122-131; type: functional; how it was run: as §2
[27] = tested on: KB 3-1; experiment: In vitro antiproliferative activity against KB-3-1 cell line; settings: Homo sapiens
[28] = tested on: L1210; experiment: Percent of L1210 cells in the G2+M phase of the cell cycle at a compound concentration of 0.25 uM; type: functional, Mus musculus; how it was run: as §1
[29] = tested on: L1210; experiment: Percent of L1210 cells in the G2+M phase of the cell cycle at a compound concentration of 5 uM; Toxic at 10 uM; type: functional, Mus musculus; how it was run: as §1

## COc1cc([C@@H]2c3cc4c(cc3[C@@H](NS(=O)(=O)c3sc(NC(C)=O)nc3C)[C@H]3COC(=O)[C@H]23)OCO4)cc(OC)c1O
[1]
  Activity: 7
[2]
  Effect: 68%
[3]
  IC50: 3600 nM

## CCCCS(=O)(=O)N[C@@H]1c2cc3c(cc2[C@@H](c2cc(OC)c(O)c(OC)c2)[C@H]2C(=O)OC[C@@H]21)OCO3
[4]
  IC50: 142 nM
[5]
  MTD: 50
[6]
  IC50: 62.6 nM
[7]
  IC50: 304 nM
[1]
  Activity: 10
[8]
  IC50: 237 nM
[9]
  Effect: 75%
[10]
  IC50: 61.4 nM
[11]
  IC50: 139 nM
[3]
  IC50: 33 nM
[12]
  IC50: 33.5 nM
[13]
  IC50: 69.2 nM
[14]
  LTS: 0
[15]
  IC50: 316 nM
[16]
  IC50: 16.1 nM
[17]
  MTD: 100
[18]
  T/C: 161% and 105%
[19]
  IC50: 85.7 nM

## COc1cc([C@@H]2c3cc4c(cc3[C@@H](NS(=O)(=O)CCCN=[N+]=[N-])[C@H]3COC(=O)[C@H]23)OCO4)cc(OC)c1O
[1]
  Activity: 32
[3]
  IC50: 35 nM

## COc1cc([C@@H]2c3cc4c(cc3[C@@H](N=[N+]=[N-])[C@H]3COC(=O)[C@H]23)OCO4)cc(OC)c1O
[1]
  Activity: 44
[20]
  Effect: 61%
[3]
  IC50: 570 nM

## CCCCCCCCCCCCCCCCS(=O)(=O)N[C@@H]1c2cc3c(cc2[C@@H](c2cc(OC)c(O)c(OC)c2)[C@H]2C(=O)OC[C@@H]21)OCO3
[1]
  Activity: 0
[21]
  Effect: 73%
[3]
  IC50: 5500 nM

## COc1cc([C@@H]2c3cc4c(cc3[C@@H](NS(C)(=O)=O)[C@H]3COC(=O)[C@H]23)OCO4)cc(OC)c1O
[1]
  Activity: 50
[3]
  IC50: 70 nM
[22]
  Effect: 77%

## COc1cc([C@@H]2c3cc4c(cc3[C@@H](NS(=O)(=O)CCCN)[C@H]3COC(=O)[C@H]23)OCO4)cc(OC)c1O
[1]
  Activity: 45
[23]
  Effect: 75%
[3]
  IC50: 2500 nM

## COc1cc([C@@H]2c3cc4c(cc3[C@@H](O[C@@H]3O[C@@H]5CO[C@@H](C)O[C@H]5[C@H](O)[C@H]3O)[C@H]3COC(=O)[C@H]23)OCO4)cc(OC)c1O [ETOPOSIDE]
[4]
  IC50: 591 nM
[24]
  MTD: 70
[6]
  IC50: 664 nM
[7]
  IC50: 2370 nM
[1]
  Activity: 50
[8]
  IC50: 2370 nM
[20]
  Effect: 80%
[10]
  IC50: 984 nM
[11]
  IC50: 522 nM
[13]
  IC50: 600 nM
[25]
  LTS: 6
[15]
  IC50: 1190 nM
[16]
  IC50: 29.8 nM
[17]
  MTD: 100
[18]
  T/C: 233%
[26]
  T/C: 131%
[19]
  IC50: 275 nM
[27]
  IC50: 566 nM

## COc1cc([C@@H]2c3cc4c(cc3[C@@H](NS(=O)(=O)CCCCl)[C@H]3COC(=O)[C@H]23)OCO4)cc(OC)c1O
[1]
  Activity: 14
[28]
  Effect: 66%
[3]
  IC50: 45 nM

## COc1cc([C@@H]2c3cc4c(cc3[C@@H](NS(=O)(=O)c3ccc(N=[N+]=[N-])cc3)[C@H]3COC(=O)[C@H]23)OCO4)cc(OC)c1O
[1]
  Activity: 9
[3]
  IC50: 210 nM
[22]
  Effect: 69%

## COc1cc([C@@H]2c3cc4c(cc3[C@@H](NS(=O)(=O)c3c(F)c(F)c(F)c(F)c3F)[C@H]3COC(=O)[C@H]23)OCO4)cc(OC)c1O
[1]
  Activity: 0
[29]
  Effect: 52%
[3]
  IC50: 1000 nM
